Laboratory results: ChEMBL document CHEMBL4819012, “Discovery of novel 2-aryl-3-sulfonamido-pyridines (HoAns) as microtubule polymerization inhibitors with potent antitumor activities” (Eur J Med Chem, 2021)

Tests used:
A549 = assay: Antiproliferative activity against human A549 cells assessed as cell viability measured after 72 hrs by MTS method; format: functional, cell-based; conditions: A549, 72 h
Outline: (§1)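 Log-phase cells plated at 5×10^3–6×10^3 per well for 24 h, then given graded compound concentrations in fresh medium for 72 h, five replicate wells. Medium replaced with medium containing 10% MTS, 30 min or more at 37 °C in dark; OD 490 nm read. IC50 by nonlinear regression; mean ± SD of at least three experiments.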

NCI-H460 = assay: Antiproliferative activity against human NCI-H460 cells assessed as cell viability measured after 72 hrs by MTS method; format: functional, cell-based; conditions: NCI-H460, 72 h; outline: as §1
[1] = biological target: Tubulin beta (Homo sapiens) (UniProt P68371+Q9H4B7+Q13509+P04350+Q3ZCM7+P07437+Q13885+Q9BVA1+Q9BUF5+A6NNZ2); assay: Inhibition of N,N'-Ethylenebis(iodoacetamide) binding to beta tubulin in human SW-620 cells at 20 to 40 uM preincubated for 2 hrs followed by addition of EBI and measured after 2 hrs by western blot assay; format: cell-based; conditions: dose 20-40 µM
Outline: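 SW620 cells (5×10^5 per well) pretreated for 2 h with 10, 20 or 40 μM of test agent or DMSO, then given 100 μM EBI for 2 h. Lysed in SDS loading buffer. β-tubulin and β-tubulin–EBI adduct bands resolved by western blot probed with anti-β-tubulin.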

RKO [2] = assay: Induction of cell cycle arrest in human RKO cells assessed as accumulation of cells in G1 phase at 0.5 uM measured after 24 hrs by PI staining based flow cytometry method (reference value: 39.54%); format: functional
PANC-1 [3] = assay: Induction of cell cycle arrest in human PANC-1 cells assessed as accumulation of cells in S phase at 0.5 uM measured after 24 hrs by PI staining based flow cytometry method (reference value: 65%); format: functional
PANC-1 [4] = assay: Induction of cell cycle arrest in human PANC-1 cells assessed as accumulation of cells in G2 phase at 0.5 uM measured after 24 hrs by PI staining based flow cytometry method (reference value: 3.63%); format: functional
RKO [5] = assay: Induction of apoptosis in human RKO cells assessed as late apoptotic cells at 0.5 uM measured after 24 hrs by PI/Annexin V staining based flow cytometry assay (reference value: 0.81%); format: functional
[6] = Toxicity against Athymic nude mouse xenografted with SW-620 cells assessed as toxicity in liver at 25 mg/kg per two days, po measured after 20 days by H and E staining method; format: organism-based; conditions: in vivo, 480 h, time 20 day
Outline: (§2)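 At the end of the 20-day oral SW620 xenograft study (25 mg/kg every 2 days, n = 6), heart, liver, spleen, lung and kidney were fixed in 4% paraformaldehyde and embedded in paraffin. 4 μm sections stained with Mayer hematoxylin 5 min and eosin-phloxine 2 min, then examined by light microscopy.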

[7] = Toxicity against Athymic nude mouse xenografted with SW-620 cells assessed as toxicity in lung at 25 mg/kg per two days, po measured after 20 days by H and E staining method; format: organism-based; conditions: in vivo, 480 h, time 20 day; outline: as §2
[8] = Toxicity against Athymic nude mouse xenografted with SW-620 cells assessed as toxicity in kidney at 25 mg/kg per two days, po measured after 20 days by H and E staining method; format: organism-based; conditions: in vivo, 480 h, time 20 day; outline: as §2

IC50 (A549) [µM] | IC50 (NCI-H460) [µM] | inhibition [1] | Compound | Activity (RKO [2]) [%] | Activity (PANC-1 [3]) [%] | Activity (PANC-1 [4]) [%] | Activity (RKO [5]) [%] | Activity [6] | Activity [7] | Activity [8]
1.38 | 2.04 | Dose-Dependent Effect | COc1ccc(S(=O)(=O)Nc2cccnc2Nc2ccc(O)cc2)cc1 [ABT-751] |  |  |  |  |  |  | 
 |  |  | COc1ccc(S(=O)(=O)Nc2cccnc2-c2ccc(C#N)c(F)c2)cc1 | 36.95 | 50.11 | 15.67 | 1.04 | Non-Toxic | Non-Toxic | Non-Toxic
